Source: PMC5412920 (Journal of Clinical Pharmacology, 2016)
Where two headings read alike, the source gives them in different places.

Assays:
[1] = cited from earlier work
[2] = assay type: in vivo, human; settings: for tmax / half-life: human, plasma, oral; for tmax: median (min-max); for half-life: arithmetic mean (SD); for AUCu/dose, geometric least-squares mean / Cmax,u/dose, geometric least-squares mean: unbound
[3] = Renal impairment study: safety and tolerability; assay type: in vivo, human
Outline: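 In the renal-impairment study, adverse events were recorded from screening until follow-up and coded by System Organ Class and preferred term (MedDRA 17.0). Vital signs, ECGs and clinical laboratory tests were also recorded. All subjects received a single fasted oral 50 mg dose. Healthy subjects returned for follow-up 3–7 days later.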

[4] = Unbound fraction in plasma; assay type: in vitro ADME, human; settings: human, plasma, oral, fu,av, hepatic impairment study, median (min-max)
Outline: (§1)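 Unbound fraction was measured in human plasma by ultrafiltration after a single oral dose. Ultrafiltrate was analysed by LC-MS/MS in MRM mode with carbon-13 internal standards. Within each subject, the mean percentage unbound from 3 results was applied to all of that subject's samples to give the average fraction unbound (fu,av).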

plasma proteins = test: Unbound fraction in plasma; assay type: in vitro ADME, human
Outline: as §1

[5] = Hepatic impairment study: safety and tolerability; assay type: in vivo, human
Outline: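 Adverse events were collected from screening until follow-up at 7–14 days postdose and coded by System Organ Class and preferred term (MedDRA 17.0). Vital signs, ECGs and clinical laboratory tests were also recorded. Single fasted oral doses were 50 mg (mild), 50 or 25 mg (moderate), 20 mg (severe Child-Pugh) and 50 mg (healthy).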

[6] = Renal impairment study: excretion in urine and blood dialysate; assay type: in vivo, human
Outline: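 Subjects were ESRD patients on haemodialysis or healthy subjects with creatinine clearance >80 mL/min, each given 50 mg orally while fasted. ESRD patients were dosed once after dialysis and, after a washout of ≥7 days, once 1 h before dialysis. Urine was collected predose and in intervals to 72 h. Dialysate spot samples were taken every 30 min, and parameters were derived by the area under the excretion rate curve method. Analysis was by LC-MS/MS.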

[7] = assay type: in vivo, human; settings: for AUCu, geometric least-squares mean / Cmax,u, geometric least-squares mean / AUCu / Cmax,u: unbound
[8] = Hepatic impairment study: excretion in urine; assay type: in vivo, human
Outline: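 Urine from hepatic-impairment and healthy subjects was collected at −12 to 0 h predose, then 0–6, 6–12, 12–24, 24–36 and 36–48 h, and every 24 h to 120 h after a single oral dose. Dosing followed an overnight fast, with fasting until 4 h postdose. Analytes were measured by LC-MS/MS (positive electrospray, MRM) against carbon-13 internal standards.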

[9] = non-Asian patients, 75 mg twice daily, used as exposure limit
[10] = moderate hepatic impairment, 50 or 25 mg
[11] = severe hepatic impairment, 20 mg
[12] = healthy subjects, 50 mg, geometric mean (gCV%)
[13] = ESRD, treatment period 1 (50 mg after dialysis), geometric mean (gCV%)

AUC/dose, geometric least-squares mean ([2]; healthy subjects, 50 mg): 53.64 ng·h/mL/mg
Cmax/dose, geometric least-squares mean ([2]; healthy subjects, 50 mg): 18.88 ng/mL/mg
tmax ([2]; 20 mg, severe hepatic impairment): 1 h
half-life ([2]; 50 mg, t1/2, healthy subjects): 8.02 h
half-life ([2]; 50 mg, t1/2, mild hepatic impairment): 7.72 h
half-life ([2]; 50 mg, t1/2, moderate hepatic impairment, 50 mg dose only): 9.92 h
tmax ([2]; 50 mg, healthy subjects): 1 h
tmax ([2]; 50 mg, mild hepatic impairment): 1.25 h
tmax ([2]; 50 mg, moderate hepatic impairment, 50 mg dose only): 1 h
AUC/dose lower than in healthy subjects ([2]; mild hepatic impairment): 14%
Cmax/dose lower than in healthy subjects ([2]; mild hepatic impairment): 22%
AUC/dose, geometric least-squares mean ([2]; mild hepatic impairment, 50 mg): 45.93 ng·h/mL/mg
Cmax/dose, geometric least-squares mean ([2]; mild hepatic impairment, 50 mg): 14.82 ng/mL/mg
AUC/dose higher than in healthy subjects ([2]; moderate hepatic impairment): 59%
Cmax/dose higher than in healthy subjects ([2]; moderate hepatic impairment): 25%
AUC/dose, geometric least-squares mean [2, 10]: 85.11 ng·h/mL/mg
Cmax/dose, geometric least-squares mean [2, 10]: 23.57 ng/mL/mg
AUC/dose higher than in healthy subjects ([2]; severe hepatic impairment): 57%
AUC/dose, geometric least-squares mean [2, 11]: 84.29 ng·h/mL/mg
Cmax/dose, geometric least-squares mean [2, 11]: 18.53 ng/mL/mg
AUCu/dose, geometric least-squares mean ([2]; healthy subjects, 50 mg): 0.1837 ng·h/mL/mg
Cmax,u/dose, geometric least-squares mean ([2]; healthy subjects, 50 mg): 0.06473 ng/mL/mg
AUCu/dose, geometric least-squares mean ([2]; mild hepatic impairment, 50 mg): 0.1271 ng·h/mL/mg
Cmax,u/dose, geometric least-squares mean ([2]; mild hepatic impairment, 50 mg): 0.04094 ng/mL/mg
AUCu/dose, geometric least-squares mean [2, 10]: 0.2585 ng·h/mL/mg
Cmax,u/dose, geometric least-squares mean [2, 10]: 0.07165 ng/mL/mg
AUCu/dose, geometric least-squares mean [2, 11]: 0.5828 ng·h/mL/mg
Cmax,u/dose, geometric least-squares mean [2, 11]: 0.1280 ng/mL/mg
fraction unbound ([4]; 20 mg, severe impairment): 0.0065
fraction unbound ([4]; 50 mg, healthy subjects): 0.0035
fraction unbound ([4]; 50 mg, mild impairment): 0.0028
fraction unbound ([4]; 50 mg, moderate impairment, 50 mg dose only): 0.003
difference of unbound fraction compared with healthy subjects (plasma proteins; hepatic impairment study, mild or moderate impairment): ≤ 20%
increase in the unbound fraction compared with healthy subjects (plasma proteins; hepatic impairment study, severe impairment): ~90%
fraction unbound (plasma proteins; human, plasma, oral, 50 mg, fu,av, renal impairment study, healthy subjects, median (min-max)): 0.004
dose excreted in dialysate ([6]; ESRD, dosed 1 h before dialysis): 0.92%
fraction excreted in urine ([6]; healthy subjects, 50 mg): 0.49%
clearance ([6]; human, blood dialysate, oral, 50 mg): 9.63 mL/min
dialysis clearance in ESRD as percentage of CL/F in the healthy subjects group ([6]; in vivo): approximately 3%
AUC lower in the ESRD group (dosed post dialysis) vs healthy subjects ([7]; 50 mg): 28%
AUC lower when dosed before vs after dialysis ([7]; ESRD, 50 mg): 17%
Cmax lower when dosed before vs after dialysis ([7]; ESRD, 50 mg): 30%
CL/F [7, 12]: 19.1 L/h
Cmax ([7]; human, plasma, oral, 50 mg, Cmax, healthy subjects, geometric mean (gCV%)): 0.863 µg/mL
half-life ([7]; human, plasma, oral, 50 mg, t1/2, healthy subjects, arithmetic mean (SD)): 7.34 h
AUCu, geometric least-squares mean ([7]; ESRD, treatment period 1): 0.01025 µg·h/mL
Cmax,u, geometric least-squares mean ([7]; ESRD, treatment period 1): 0.00395 µg/mL
AUCu [7, 13]: 10.3 (20.1) ng·h/mL
Cmax,u [7, 13]: 3.95 (34.7) ng/mL
AUCu, geometric least-squares mean ([7]; healthy subjects): 0.01055 µg·h/mL
Cmax,u, geometric least-squares mean ([7]; healthy subjects): 0.00348 µg/mL
AUCu [7, 12]: 10.6 (23.0) ng·h/mL
Cmax,u [7, 12]: 3.48 (42.5) ng/mL
dose excreted in urine ([8]; healthy subjects, 50 mg): 0.44%
dose excreted in urine ([8]; mild hepatic impairment, 50 mg): 0.46%
dose excreted in urine ([8]; moderate hepatic impairment): 0.50%
dose excreted in urine [8, 11]: 0.90%
SMILES: Cn1cnc2c(F)c(Nc3ccc(Br)cc3Cl)c(C(=O)NOCCO)cc21 [Selumetinib]
dose linearity of pharmacokinetics ([1]; healthy volunteers): linear pharmacokinetics up to 75 mg
mean steady-state AUC(0-12) [1, 9]: 4.736 µg·h/mL
mean steady-state Cmax [1, 9]: 1.307 µg/mL
AEs reported ([3]; healthy subjects, 50 mg): No AEs were reported
tolerability ([3]; single oral dose 50 mg): well tolerated
most frequently reported AEs, diarrhea and vomiting, each ([5]; all 32 subjects (N = 2 each)): 6.3%
subjects reporting at least 1 AE ([5]; all 32 subjects, mild or moderate severity): 15.6%
tolerability ([5]; single oral dose 20-50 mg): well tolerated
